Shown is part of a subset that was picked to be rich in hits.
Fibroblast inh – blocks proliferation of human lung fibroblasts; LL 47 human lung fibroblast viability, ATP luminescence; stronger effect = lower value; viability, % at 10 µM; 85,000 tested, 1.1% active;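 active means viability at or below 50% in the single dose screen; inactive means viability above 50%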;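 further: compound exposure lasted 72 h before the ATP readout; 100% = median luminescence of untreated cell-only wells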
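Benchmarks: Cell-only wells, no compound | Test system: LL 47 human lung fibroblasts, passage 12 or lower | Input: 1,150 cells/well | Measured by: CellTiter-Glo luminescence measuring cellular ATP | Medium: IMEM, 15% FBS supplement | Schedule: Overnight attachment after seeding, then 72 h compound exposure at 37 °C | Doses: Compound addition at 0.1% DMSO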
PTK2B oligo ant – antagonists of human Pyk2 oligomerization; Q14289; Q293 cells, Pyk2 FERM NanoBiT luminescence; stronger effect = lower value; z-score (the deposit names both 25 µM and 10 µM); 99,000 tested, 0.83% active;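 active means Z-score of -3 or lower, scaled per plate to the spread of control and sample wells; inactive means z-score above -3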;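 further: negative z-score means lost luminescence so less FERM oligomerization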
Target sequence (Q14289 whole entry, looked up): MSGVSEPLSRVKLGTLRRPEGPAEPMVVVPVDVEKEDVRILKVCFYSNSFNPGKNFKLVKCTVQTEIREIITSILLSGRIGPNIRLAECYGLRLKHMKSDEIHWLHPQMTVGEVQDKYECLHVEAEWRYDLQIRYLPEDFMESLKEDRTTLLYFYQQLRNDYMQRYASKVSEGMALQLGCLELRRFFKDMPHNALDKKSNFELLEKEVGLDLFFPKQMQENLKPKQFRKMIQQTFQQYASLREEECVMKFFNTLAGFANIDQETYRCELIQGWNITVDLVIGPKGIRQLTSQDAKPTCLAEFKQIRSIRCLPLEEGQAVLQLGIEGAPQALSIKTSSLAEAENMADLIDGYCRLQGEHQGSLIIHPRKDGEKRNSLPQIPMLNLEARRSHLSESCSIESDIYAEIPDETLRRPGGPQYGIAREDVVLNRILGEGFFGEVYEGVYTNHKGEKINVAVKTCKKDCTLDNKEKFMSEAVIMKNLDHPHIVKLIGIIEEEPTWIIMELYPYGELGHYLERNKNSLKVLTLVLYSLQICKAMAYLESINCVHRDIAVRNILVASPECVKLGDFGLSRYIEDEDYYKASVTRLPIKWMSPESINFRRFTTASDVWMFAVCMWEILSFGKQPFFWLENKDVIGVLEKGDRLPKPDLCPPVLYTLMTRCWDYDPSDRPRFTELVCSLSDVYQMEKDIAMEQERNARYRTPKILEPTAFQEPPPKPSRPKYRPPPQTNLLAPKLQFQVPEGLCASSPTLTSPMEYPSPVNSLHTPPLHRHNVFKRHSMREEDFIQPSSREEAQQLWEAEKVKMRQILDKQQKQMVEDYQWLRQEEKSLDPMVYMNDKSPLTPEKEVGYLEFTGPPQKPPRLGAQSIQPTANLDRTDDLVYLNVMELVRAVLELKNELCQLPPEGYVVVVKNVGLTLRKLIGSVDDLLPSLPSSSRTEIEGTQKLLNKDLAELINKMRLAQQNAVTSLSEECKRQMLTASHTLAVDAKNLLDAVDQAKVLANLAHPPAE
HCT116 PTEN-null – growth suppressors of cells with PTEN tumor suppressor deletion | HCT116 PTEN-null viability, CellTiter-Glo, 60 h; stronger effect = lower value | viability, % at 10 µM | 140,000 tested, 1.2% active;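 active means viability at or below a set limit, 4 SD under the median of all tested compounds, cut at about 3.7% in these data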;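 further: PTEN knockout HCT116 line with beta catenin targeted HCT116 as companion control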
H69AR growth 86K – blocks growth of human H69AR lung tumor cells | H69AR lung tumor viability, ATP luminescence, 72 h; stronger effect = lower value | viability, % at 10 µM | 85,000 tested, 6% active | AID 598;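 active means viability at or below 40%; inactive means viability above 40%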;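 further: multidrug resistant small cell line overexpressing MRP-1 efflux transporter; 100% = mean luminescence of untreated control wells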
HCT116 bCat-KO – beta-catenin-lacking colon tumor cell growth suppression; HCT116 beta-catenin knockout viability, CellTiter-Glo, 60 h; stronger effect = lower value; 140,000 tested, 1.5% active; AID 818; viability, % at 10 µM;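 active means viability at or under a set limit, the compound median less 4 SD, cut at about 6% in these data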;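 further: 0% = Hyamine 1622 control at 20 µM and 100% = untreated cell control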
HUVEC inhibit – human endothelial cell proliferation inhibition; viability, % at 10 µM (by protocol); AID 648; HUVEC proliferation, CellTiter-Glo luminescence, 72 h; stronger effect = lower value; 86,000 tested, 1.1% active;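 active means viability at or below 30%; inactive means viability above 30%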;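 further: 100% = median luminescence of DMSO-only cell control wells on each plate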
* hit, by the source's call.

How did CSCCC(NC(=O)c1cccc([N+](=O)[O-])c1)C(=O)O (stereo not drawn) do in these assays?
HCT116 PTEN-null: 104.8; HCT116 bCat-KO: 104.7

What do the screens show for `O=C(/C=C/c1ccccc1)c1ccccc1`?
Fibroblast inh: 85.7; HCT116 PTEN-null: 2.0*; H69AR growth 86K: 1.5*; HCT116 bCat-KO: 2.1*; HUVEC inhibit: 77.6

Results for COc1ccc(/C=C2\C(=O)N(c3c(Cl)cc(Cl)cc3Cl)N=C2NC(=O)c2cccc([N+](=O)[O-])c2)cc1 ?
PTK2B oligo ant: -3.66*; HCT116 PTEN-null: 98.6; HCT116 bCat-KO: 87.2

How did O=c1c(F)cn(C2CCCO2)c(=O)n1Cc1c(Cl)cccc1Cl (stereo not drawn) do in these assays?
Fibroblast inh: 90.7; PTK2B oligo ant: 0.01; HCT116 PTEN-null: 88.6; H69AR growth 86K: 28.3*; HCT116 bCat-KO: 83.7; HUVEC inhibit: 88.0

Results for O=C(c1cc(=O)[nH]c2ccccc12)N1CCN(S(=O)(=O)c2ccc3ccccc3c2)CC1 ?
Fibroblast inh: 99.4; PTK2B oligo ant: -3.26*; HCT116 PTEN-null: 78.1; H69AR growth 86K: 62.7; HCT116 bCat-KO: 83.8; HUVEC inhibit: 75.5

Results for CCc1c(C)nc2cc(-c3ccc(OC)c(OC)c3)nn2c1N1CCC(C)CC1 ?
Fibroblast inh: 102.3; PTK2B oligo ant: -0.38; HCT116 PTEN-null: 75.5; H69AR growth 86K: 70.1; HCT116 bCat-KO: 75.1; HUVEC inhibit: 105.2

Results for CCOC(=O)/C(=C\c1cn(C)c2ccccc12)[N+](=O)[O-] ?
HCT116 PTEN-null: 95.0; HCT116 bCat-KO: 100.0

How did CCOC(=O)c1ccc(N2C(=O)c3n[nH]c(C)c3C2c2ccccc2)cc1 (stereo not drawn) do in these assays?
Fibroblast inh: 98.1; PTK2B oligo ant: -3.06*; HCT116 PTEN-null: 113.0; H69AR growth 86K: 96.2; HCT116 bCat-KO: 88.3; HUVEC inhibit: 95.9

Results for O=C1C(=O)c2ccc(-c3ccccc3)cc2-c2ccccc21 ?
Fibroblast inh: 2.7*; PTK2B oligo ant: -4.79*; HCT116 PTEN-null: 0.1*; H69AR growth 86K: 1.5*; HCT116 bCat-KO: 0.1*; HUVEC inhibit: 2.2*

Results for C=CCC(CC=C)(NC(=O)c1cccc(C)c1)c1ccccc1 ?
HCT116 PTEN-null: 88.4; HCT116 bCat-KO: 88.8

Results for COc1ccc2c(c1)O[C@H](c1ccc3c(c1)OCO3)[C@@H](OC(=O)N[C@H](C)C1CCCCC1)C2=O ?
HCT116 PTEN-null: 1.2*; HCT116 bCat-KO: 11.1

What do the screens show for `CCOc1ccccc1NC(=O)c1cccc(NC(=O)c2ccco2)c1`?
Fibroblast inh: 60.0; PTK2B oligo ant: -0.58; HCT116 PTEN-null: 98.2; H69AR growth 86K: 25.4*; HCT116 bCat-KO: 103.1; HUVEC inhibit: 58.0

Results for CCNC(=S)N/N=C/c1sc(N2CCCCC2)nc1-c1cccs1 ?
HCT116 PTEN-null: 79.3; HCT116 bCat-KO: 80.9

How did CC1(C)SC(=S)N(NC(=O)Nc2cccc3ccccc23)C1N(O)C(=O)Nc1ccccc1 (stereo not drawn) do in these assays?
HCT116 PTEN-null: 59.0; HCT116 bCat-KO: 58.7

What do the screens show for `c1ccc(-c2noc(-c3ccc4ccccc4c3)n2)nc1`?
Fibroblast inh: 83.2; PTK2B oligo ant: -1.04; HCT116 PTEN-null: 60.5; H69AR growth 86K: 81.2; HCT116 bCat-KO: 64.7; HUVEC inhibit: 87.2

What do the screens show for `CCOc1ccc(C(=O)Nc2ccccc2N2CCCC2)cc1`?
Fibroblast inh: 91.8; PTK2B oligo ant: 0.25; HCT116 PTEN-null: 68.9; H69AR growth 86K: 35.5*; HCT116 bCat-KO: 72.7; HUVEC inhibit: 95.9

How did CCCOc1cccc(NC(=O)c2cc(C)oc2C)c1 do in these assays?
Fibroblast inh: 95.7; PTK2B oligo ant: -0.02; HCT116 PTEN-null: 71.8; H69AR growth 86K: 80.5; HCT116 bCat-KO: 63.7; HUVEC inhibit: 90.2

What do the screens show for `COc1ccc(NC(=O)c2cn(-c3ccccc3)nc2-c2cc3ccccc3o2)cc1`?
PTK2B oligo ant: -4.5*; HCT116 PTEN-null: 59.5; HCT116 bCat-KO: 72.1

What do the screens show for `CCOc1ccc(Br)cc1C1C(C(=O)OC)=C(N)Oc2cc(N(C)C)ccc21` (stereo not drawn)?
Fibroblast inh: 57.2; PTK2B oligo ant: -1.28; HCT116 PTEN-null: 14.2; H69AR growth 86K: 25.4*; HCT116 bCat-KO: 17.1; HUVEC inhibit: 45.8

What do the screens show for `Cc1c(Cl)ccc2sc(NC(=O)CN3C(=O)c4ccccc4C3=O)nc12`?
HCT116 PTEN-null: 0.5*; HCT116 bCat-KO: 0.8*

What do the screens show for `COc1cc(C(=O)Nc2cccc3cccnc23)cc(OC)c1OC`?
Fibroblast inh: 96.1; PTK2B oligo ant: -0.45; HCT116 PTEN-null: 77.3; H69AR growth 86K: 71.0; HCT116 bCat-KO: 83.3; HUVEC inhibit: 90.0

What do the screens show for `Cc1ccc(-n2[nH]c(C)c(/C=N/Nc3ccc([N+](=O)[O-])cc3[N+](=O)[O-])c2=O)cc1`?
HCT116 PTEN-null: 44.0; HCT116 bCat-KO: 48.0

Results for O=C(CCNc1cccc(C(F)(F)F)c1)c1ccco1 ?
Fibroblast inh: 84.6; PTK2B oligo ant: -0.48; HCT116 PTEN-null: 67.4; H69AR growth 86K: 57.2; HCT116 bCat-KO: 42.9; HUVEC inhibit: 83.4

What do the screens show for `CC(=O)Nc1ccccc1-c1nc2ccccc2nc1OCC(=O)c1ccc2ccccc2c1`?
PTK2B oligo ant: -2.32; HCT116 PTEN-null: 30.1; HCT116 bCat-KO: 78.7

What do the screens show for `COc1ccc(N(C(=O)Cc2cccs2)C(C(=O)NC2CCCCC2)c2cccn2C)cc1` (stereo not drawn)?
Fibroblast inh: 86.0; PTK2B oligo ant: 0.42; HCT116 PTEN-null: 83.5; H69AR growth 86K: 78.1; HCT116 bCat-KO: 90.4; HUVEC inhibit: 78.2

Results for O=C(O)CNC(=O)c1ccc(S(=O)(=O)N2CCOCC2)cc1 ?
Fibroblast inh: 105.0; PTK2B oligo ant: 0.81; HCT116 PTEN-null: 114.8; H69AR growth 86K: 95.8; HCT116 bCat-KO: 109.8; HUVEC inhibit: 110.5

What do the screens show for `CCCCOc1ccc(C(=O)NNC(=S)NC(=O)CC)cc1`?
HCT116 PTEN-null: 4.8; HCT116 bCat-KO: 4.5*

How did NNC(=O)CSc1cccc2cccnc12 do in these assays?
HCT116 PTEN-null: 102.3; HCT116 bCat-KO: 92.5

What do the screens show for `CCOc1cc(/C=N/N=C(\N)c2nonc2N)cc(Br)c1OCc1cccc2ccccc12`?
Fibroblast inh: 40.8*; PTK2B oligo ant: 2.48; HCT116 PTEN-null: 10.2; H69AR growth 86K: 13.3*; HCT116 bCat-KO: 22.7; HUVEC inhibit: 7.5*
